In ChEMBL document CHEMBL4033712, “Synthesis and biological evaluation of new C-12(α/β)-(N-) sulfamoyl-phenylamino-14-deoxy-andrographolide derivatives as potent anti-cancer agents” (Bioorg Med Chem Lett, 2017):

Columns and labels:
Format in all cases: functional
[1] = test system: HOP-62; assay: Anticancer activity against human HOP62 cells assessed as cell growth at 10 uM after 48 hrs by sulforhodamine B assay relative to control; settings: HOP-62, 48 h, read-out: Activity
How it was run: (§1)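 Single-dose NCI-60 panel screen: compound added at 10 µM and the culture incubated 48 h. The end point was read by protein staining with sulforhodamine B. The value is percent growth of treated cells relative to untreated control cells, reported as a mean graph across the panel.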

[2] = test system: MOLT-4; assay: Anticancer activity against human MOLT4 cells assessed as cell growth at 10 uM after 48 hrs by sulforhodamine B assay relative to control; settings: MOLT-4, 48 h, read-out: Activity; how it was run: as §1
[3] = test system: NCI-H460; assay: Anticancer activity against human NCI-H460 cells assessed as cell growth at 10 uM after 48 hrs by sulforhodamine B assay relative to control; settings: NCI-H460, 48 h, read-out: Activity; how it was run: as §1
[4] = test system: MDA-MB-435; assay: Anticancer activity against human MDA-MB-435 cells assessed as cell growth at 10 uM after 48 hrs by sulforhodamine B assay relative to control; settings: MDA-MB-435, 48 h, read-out: Activity; how it was run: as §1
[5] = test system: PC-3; assay: Anticancer activity against human PC3 cells assessed as cell growth at 10 uM after 48 hrs by sulforhodamine B assay relative to control; settings: PC-3, 48 h, read-out: Activity; how it was run: as §1
[6] = test system: HCT-15; assay: Anticancer activity against human HCT15 cells assessed as cell growth at 10 uM after 48 hrs by sulforhodamine B assay relative to control; settings: HCT-15, 48 h, read-out: Activity; how it was run: as §1
[7] = test system: HCC 2998; assay: Anticancer activity against human HCC2998 cells assessed as cell growth at 10 uM after 48 hrs by sulforhodamine B assay relative to control; settings: HCC 2998, 48 h, read-out: Activity; how it was run: as §1
[8] = test system: MCF7; assay: Anticancer activity against human MCF7 cells assessed as cell growth at 10 uM after 48 hrs by sulforhodamine B assay relative to control; settings: MCF7, 48 h, read-out: Activity; how it was run: as §1
[9] = test system: NCI-H226; assay: Anticancer activity against human NCI-H226 cells assessed as cell growth at 10 uM after 48 hrs by sulforhodamine B assay relative to control; settings: NCI-H226, 48 h, read-out: Activity; how it was run: as §1
[10] = test system: 786-0; assay: Anticancer activity against human 786-0 cells assessed as cell growth at 10 uM after 48 hrs by sulforhodamine B assay relative to control; settings: 786-0, 48 h, read-out: Activity; how it was run: as §1
[11] = test system: SK-MEL-5; assay: Anticancer activity against human SK-MEL-5 cells assessed as cell growth at 10 uM after 48 hrs by sulforhodamine B assay relative to control; settings: SK-MEL-5, 48 h, read-out: Activity; how it was run: as §1
[12] = test system: SK-OV-3; assay: Anticancer activity against human SKOV3 cells assessed as cell growth at 10 uM after 48 hrs by sulforhodamine B assay relative to control; settings: SK-OV-3, 48 h, read-out: Activity; how it was run: as §1
[13] = test system: SR; assay: Anticancer activity against human SR cells assessed as cell growth at 10 uM after 48 hrs by sulforhodamine B assay relative to control; settings: read-out: Activity
How it was run: (§2)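 NCI-60 single-dose screen: compound added at 10 µM, cultures incubated 48 h. End point by sulforhodamine B protein-binding dye. Value reported as percent growth of treated cells relative to untreated control cells.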

[14] = test system: HT-29; assay: Anticancer activity against human HT-29 cells assessed as cell growth at 10 uM after 48 hrs by sulforhodamine B assay relative to control; settings: HT-29, 48 h, read-out: Activity; how it was run: as §1
[15] = test system: SF-295; assay: Anticancer activity against human SF295 cells assessed as cell growth at 10 uM after 48 hrs by sulforhodamine B assay relative to control; settings: SF-295, 48 h, read-out: Activity; how it was run: as §1
[16] = test system: COLO 205; assay: Anticancer activity against human COLO205 cells assessed as cell growth at 10 uM after 48 hrs by sulforhodamine B assay relative to control; settings: COLO 205, 48 h, read-out: Activity; how it was run: as §1
[17] = test system: BT-549; assay: Anticancer activity against human BT549 cells assessed as cell growth at 10 uM after 48 hrs by sulforhodamine B assay relative to control; settings: BT-549, 48 h, read-out: Activity; how it was run: as §1
[18] = test system: MDA-MB-231; assay: Anticancer activity against human MDA-MB-231 cells assessed as cell growth at 10 uM after 48 hrs by sulforhodamine B assay relative to control; settings: MDA-MB-231, 48 h, read-out: Activity; how it was run: as §1
[19] = test system: SN12C; assay: Anticancer activity against human SN12C cells assessed as cell growth at 10 uM after 48 hrs by sulforhodamine B assay relative to control; settings: read-out: Activity; how it was run: as §1
[20] = test system: UO-31; assay: Anticancer activity against human UO31 cells assessed as cell growth at 10 uM after 48 hrs by sulforhodamine B assay relative to control; settings: UO-31, 48 h, read-out: Activity; how it was run: as §2
[21] = test system: Hs-578T; assay: Anticancer activity against human Hs 578T cells assessed as cell growth at 10 uM after 48 hrs by sulforhodamine B assay relative to control; settings: read-out: Activity; how it was run: as §1
[22] = test system: UACC-62; assay: Anticancer activity against human UACC62 cells assessed as cell growth at 10 uM after 48 hrs by sulforhodamine B assay relative to control; settings: UACC-62, 48 h, read-out: Activity; how it was run: as §2
[23] = test system: CAKI-1; assay: Anticancer activity against human Caki1 cells assessed as cell growth at 10 uM after 48 hrs by sulforhodamine B assay relative to control; settings: CAKI-1, 48 h, read-out: Activity; how it was run: as §1
[24] = test system: CCRF-CEM; assay: Anticancer activity against human CCRF-CEM cells assessed as cell growth at 10 uM after 48 hrs by sulforhodamine B assay relative to control; settings: read-out: Activity; how it was run: as §1
[25] = test system: IGROV-1; assay: Anticancer activity against human IGROV1 cells assessed as cell growth at 10 uM after 48 hrs by sulforhodamine B assay relative to control; settings: IGROV-1, 48 h, read-out: Activity; how it was run: as §1
[26] = test system: NCI-H23; assay: Anticancer activity against human NCI-H23 cells assessed as cell growth at 10 uM after 48 hrs by sulforhodamine B assay relative to control; settings: NCI-H23, 48 h, read-out: Activity; how it was run: as §1
[27] = test system: TK-10; assay: Anticancer activity against human TK10 cells assessed as cell growth at 10 uM after 48 hrs by sulforhodamine B assay relative to control; settings: TK-10, 48 h, read-out: Activity; how it was run: as §2
[28] = test system: T47D; assay: Anticancer activity against human T47D cells assessed as cell growth at 10 uM after 48 hrs by sulforhodamine B assay relative to control; settings: read-out: Activity; how it was run: as §2
[29] = test system: OVCAR-8; assay: Anticancer activity against human OVCAR8 cells assessed as cell growth at 10 uM after 48 hrs by sulforhodamine B assay relative to control; settings: OVCAR-8, 48 h, read-out: Activity; how it was run: as §1
[30] = test system: SW-620; assay: Anticancer activity against human SW620 cells assessed as cell growth at 10 uM after 48 hrs by sulforhodamine B assay relative to control; settings: SW-620, 48 h, read-out: Activity; how it was run: as §2
[31] = test system: OVCAR-3; assay: Anticancer activity against human OVCAR3 cells assessed as cell growth at 10 uM after 48 hrs by sulforhodamine B assay relative to control; settings: OVCAR-3, 48 h, read-out: Activity; how it was run: as §1
[32] = test system: SK-MEL-28; assay: Anticancer activity against human SK-MEL-28 cells assessed as cell growth at 10 uM after 48 hrs by sulforhodamine B assay relative to control; settings: SK-MEL-28, 48 h, read-out: Activity; how it was run: as §1

## C=C1CC[C@@H]2[C@](C)(COC(C)=O)[C@H](OC(C)=O)CC[C@@]2(C)[C@H]1CC(Nc1ccc(S(=O)(=O)Nc2ccc(Cl)nn2)cc1)C1=CCOC1=O (some centres not stated)
[1]
  growth at 10 µM: 47.9%
[2]
  growth at 10 µM: 0.4%
[3]
  growth at 10 µM: 14.5%
[4]
  growth at 10 µM: 8.13%
[5]
  growth at 10 µM: 38.4%
[6]
  growth at 10 µM: -18.4%
[7]
  growth at 10 µM: 88.5%
[8]
  growth at 10 µM: 16.8%
[9]
  growth at 10 µM: -10%
[10]
  growth at 10 µM: 58.8%
[11]
  growth at 10 µM: 35.8%
[12]
  growth at 10 µM: 86.1%
[13]
  growth at 10 µM: -5.26%
[14]
  growth at 10 µM: -18.3%
[15]
  growth at 10 µM: 92.8%
[16]
  growth at 10 µM: 18%
[17]
  growth at 10 µM: -9.45%
[18]
  growth at 10 µM: 23.8%
[19]
  growth at 10 µM: -27.6%
[20]
  growth at 10 µM: 18.4%
[21]
  growth at 10 µM: 75.6%
[22]
  growth at 10 µM: -50%
[23]
  growth at 10 µM: 31.8%
[24]
  growth at 10 µM: -10.3%
[25]
  growth at 10 µM: 43.3%
[26]
  growth at 10 µM: 58.2%
[27]
  growth at 10 µM: 69.8%
[28]
  growth at 10 µM: 34.1%
[29]
  growth at 10 µM: 16.9%
[30]
  growth at 10 µM: -37.7%
[31]
  growth at 10 µM: -56.1%
[32]
  growth at 10 µM: 6.66%
